Here are results for 5 compounds from ChEMBL document CHEMBL3046913, “Feeding deterrence and contact toxicity of Stemona alkaloids-a source of potent natural insecticides” (2002).

Converted amounts (≈) assume the structure as drawn. The source made the active and inactive calls. The rule behind the calls is not given here. Bounds are passed on as bounds.

Assay [1] deals with Spodoptera littoralis. The assay can be described thus: Toxicity in neonate larvae of Spodoptera littoralis at 133 ug/dm2 after 48 hr. In kind it is functional, organism-based. The method in brief:
(§1)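 Contact toxicity: glass vials were coated with seven concentrations of test compound and the solvent evaporated. Twenty neonate larvae were held in the vials for 3 h, then given artificial diet. Survival was read at 48 h and LC50 derived by probit-log analysis. Run in triplicate or duplicate.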

Assay [2] relates to Spodoptera littoralis. The experiment in a line: Antifeedant activity against fifth instar larvae of Spodoptera littoralis at 0.001 ug/cm2 after 24 hr by leaf disk choice assay. It is filed as functional, organism-based. The method in brief:
(§2)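 Leaf disk choice test with fifth instar larvae (about 70 mg each). Lettuce disks of 1.33 cm2 were treated on the upper surface with pure compound at 1-0.001 µg/cm2 in MeOH; controls got solvent only. Two treated and two control disks were placed on moist filter paper with two larvae. Scoring was done when about 50% of control area (0.665 cm2) was eaten, 24 h maximum. Three trials in duplicate, six replicates.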

Assay [3] relates to Spodoptera littoralis. The experiment in a line: Antifeedant activity against fifth instar larvae of Spodoptera littoralis assessed as 5 to 20% of total area of treated leaf disks in each petri dish consumed at 0.01 ug/cm2 after 24 hr by leaf disk choice assay. In kind it is functional, organism-based. The method in brief: as §2
In assay [4] the test system is Spodoptera littoralis. The experiment in a line: Antifeedant activity against fifth instar larvae of Spodoptera littoralis assessed as inhibition of feeding without tasting treated leaf disk at 0.1 ug/cm2 after 24 hr by leaf disk choice assay. In kind it is functional, organism-based. The method in brief:
as §2

The test system of assay [5] is Spodoptera littoralis. The assay can be described thus: Antifeedant activity against fifth instar larvae of Spodoptera littoralis assessed as inhibition of feeding without tasting treated leaf disk at 1 ug/cm2 after 24 hr by leaf disk choice assay. It is filed as functional, organism-based. The method in brief: as §2
The subject of assay [6] is Spodoptera littoralis. The assay can be described thus: Insecticidal activity against neonate larvae of Spodoptera littoralis after 5 days. The note with it: 120 h. It is filed as functional. The method in brief:
(§3)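 Chronic diet assay: neonate larvae (n = 20) from a lab colony were kept on artificial diet spiked via MeOH with eight concentrations of pure alkaloid (0.1-500 ppm). After 5 days in a moist chamber, dark, at 26 °C, survival and weight of survivors were compared with solvent-treated controls. LC50 and EC50 (50% growth inhibition) were derived by probit-log analysis. Run in triplicate.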

Assay [7] has as its system Spodoptera littoralis. The experiment in a line: Toxicity in sixth instar larvae of Spodoptera littoralis assessed as survival at 100 ug/larvae treated directly into hemolymph after 48 hr.
Assay [8] deals with Spodoptera littoralis. The assay can be described thus: Toxicity in neonate larvae of Spodoptera littoralis after 48 hr. It is filed as functional. The method in brief: as §1
Assay [9] has as its system Spodoptera littoralis. The assay can be described thus: Growth inhibition of neonate larvae of Spodoptera littoralis after 5 days. It is filed as functional. The note with it: 120 h. The method in brief: as §3
The subject of assay [10] is Spodoptera littoralis. The experiment in a line: Antifeedant activity against fifth instar larvae of Spodoptera littoralis assessed as < 5% of total area of treated leaf disks in each petri dish consumed at 0.001 ug/cm2 after 24 hr by leaf disk choice assay. In kind it is functional, organism-based. The method in brief: as §2
Assay [11] concerns Spodoptera littoralis. The experiment in a line: Antifeedant activity against fifth instar larvae of Spodoptera littoralis assessed as inhibition of feeding without tasting treated leaf disk at 0.01 ug/cm2 after 24 hr by leaf disk choice assay. In kind it is functional, organism-based. The method in brief: as §2

On to `CC[C@@H]1[C@H]2CCCCN3[C@H]2[C@H](C[C@H]3[C@@H]2C[C@H](C)C(=O)O2)[C@@H]2[C@H]1OC(=O)[C@H]2C` [TUBEROSTEMONINE], for which the AFI result with Spodoptera littoralis [1] and with Spodoptera littoralis [2] was “inactive” throughout. Also, the AFI entry in the assay on Spodoptera littoralis [3], in the assay on Spodoptera littoralis [4] and in the assay with Spodoptera littoralis [5] was “Active” in each case. The compound further yielded an LC50 in the assay on Spodoptera littoralis [6] above 500 µg/mL. Also, in the assay with Spodoptera littoralis [7], the Survival came out at 100%.
Turning to `CCCC[C@@]12C3CCN1[C@H]1C[C@H]2O[C@@]32O/C(=C3\OC(=O)C(C)=C3OC)[C@@H](C)[C@H]12` [STEMOFOLINE], the LC50 in the assay with Spodoptera littoralis [8] is 0.59 microg/dm2; in the assay with Spodoptera littoralis [6] it was 2.04 µg/mL (≈ 5.26 µM). Besides, the EC50 (50% growth inhibition) in the assay on Spodoptera littoralis [9] was 1.46 µg/mL (≈ 3.77 µM).
For `CC/C=C/[C@@]12[C@@H]3C[C@H]4[C@H]5[C@H](C)/C(=C6/OC(=O)C(C)=C6OC)O[C@]5(O3)[C@@H]1CCN42` [DIDEHYDROSTEMOFOLINE], the LC50 in the assay on Spodoptera littoralis [8] is 1.01 microg/dm2; in the assay on Spodoptera littoralis [6], 0.84 µg/mL (≈ 2.18 µM). In the assay on Spodoptera littoralis [9], the EC50 (50% growth inhibition) was 0.46 µg/mL (≈ 1.19 µM).
Consider `CC[C@H](O)C[C@@]12[C@@H]3C[C@H]4[C@H]5[C@H](C)/C(=C6/OC(=O)C(C)=C6OC)O[C@]5(O3)[C@H]1CCN42` [2'-HYDROXYSTEMOFOLINE], for which the EC50 (50% growth inhibition) in the assay with Spodoptera littoralis [9] amounted to 38.5 µg/mL (≈ 95.3 µM). Further, the LC50 in the assay with Spodoptera littoralis [6] came to 30.3 µg/mL (≈ 75.2 µM).
In the case of `C/C=C(\C)C(=O)O[C@H]1C[C@@H](OC(C)=O)[C@@]2(C(=O)OC)CO[C@H]3[C@@H](O)[C@@](C)([C@]45O[C@@]4(C)[C@@H]4C[C@H]5O[C@@H]5OC=C[C@@]54O)[C@H]4[C@]1(CO[C@]4(O)C(=O)OC)[C@@H]32` [AZADIRACHTIN A], the AFI entry with Spodoptera littoralis [1] was “inactive”. Further, the AFI entry in the assay with Spodoptera littoralis [10], with Spodoptera littoralis [11], in the assay with Spodoptera littoralis [4] and in the assay on Spodoptera littoralis [5] was “Active” throughout. The same compound gave an LC50 with Spodoptera littoralis [6] of 8.2 µg/mL (≈ 11.4 µM).
